Measured values from PubChem BioAssay AID1800 (The Scripps Research Institute Molecular Screening Center, 2009).
Hit rate of the full screen: of about 290,000 compounds, about 1,600 (0.55%) were called active. The sample holds actives, similar compounds and a random draw of the others, so the mix is not that of the screen.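 Rule for the calls: active = inhibition above the mean of all tested compounds plus 3 SD, set per campaign (cut at about 35% in these data); inactive = the rest.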

What follows are molecules tested on Hepatitis C virus NS3 helicase (assay: HCV NS3 DNA unwinding blockers – biochemical, Cy5 molecular beacon fluorescence, primary screen (AID 1800;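 note: 0% = DMSO wells and 100% = thioflavine S control wells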)). Details: at 10.9 µM, hits give high values.
Procedure, shortened: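 Measured by: Cy5 fluorescence, 0 and 60 min reads / Assay system: NS3 helicase fragment of HCV / Control set: low DMSO, high thioflavine S at 110 µM / Times: 1 h reaction at 25 °C, ATP-initiated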

SMILES	inhibition
O=C(CN1CCCC1=O)NCCc1ccccc1	0.89% (inactive)
CN(C)CCCN=Cc1c(O)n(Cc2ccco2)c(=O)[nH]c1=O	16.9% (inactive)
CN(C)CCN(CC1CCCN(Cc2ccccc2F)C1)C(=O)Cc1ccc(F)c(F)c1 (stereo not given)	-18.8% (inactive)
COc1cc2nc(N3CCN(C(=O)[C@@H]4CCCO4)CC3)nc(N)c2cc1OC	-0.76% (inactive)
CC(C)n1c(=O)c(C=Nc2ccc(Br)cc2)c(O)n(Cc2ccco2)c1=O	45.5% (active)
COc1cccc(N2C(=O)NC(=O)/C(=C\c3cn(C)c4ccccc34)C2=O)c1	-1.98% (inactive)
Cc1ccc(S(=O)(=O)N(C)c2ccc(C(=O)NCC3(N(C)C)CCCCC3)cc2)cc1	-37.1% (inactive)
COc1ccc(CN2C(=O)NC(=O)/C(=C\c3ccc(OC)c(OC)c3OC)C2=O)cc1	21.5% (inactive)
CC(C)(C)c1ccc(CN2C(=O)CN=C(c3ccccc3)c3ccccc32)cc1	14.7% (inactive)
COc1ccc(N2C(=O)/C(=C/c3ccco3)C(=O)NC2=S)cc1	58.9% (active)
Cc1cc(C)cc(NC(=S)NC2CC3CCCC(C2)N3Cc2cccs2)c1 (stereo not given)	-48.3% (inactive)
CCN(CC)C(=O)Oc1ccc(NC(=O)N2CCOCC2)cc1	4.52% (inactive)
Cc1ccc(C2CN(C)CC2C(=O)c2ccc(F)cc2)cc1 (stereo not given)	-2.19% (inactive)
CC1(C)Cc2c(C#N)c(N3CCNCC3)nc(-c3ccco3)c2CS1	-44.9% (inactive)
O=C1CC(=O)N(Cc2ccccc2)C(=O)N1CCCCCCN1C(=O)CC(=O)N(Cc2ccccc2)C1=O	41.5% (active)
